ChEMBL document CHEMBL4138297, “N-Leucinyl Benzenesulfonamides as Structurally Simplified Leucyl-tRNA Synthetase Inhibitors” (ACS Med Chem Lett, 2018)
Values after ≈ are worked out from the molar mass of the structure shown. Active and inactive are the calls of the source. The rule behind the calls is not given here.

What was measured:
Leucine--tRNA ligase [1] = molecular target: T1, Leucine--tRNA ligase (Escherichia coli (strain K12), UniProt P07813); assay: Displacement of IK-698 from Escherichia coli LeuRS by isothermal titration calorimetric calorimetry
[2] = molecular target: T2, Leucine--tRNA ligase, cytoplasmic (Homo sapiens, UniProt Q9P2J5); assay: Inhibition of human LeuRS assessed as reduction in ATP consumption
Leucine--tRNA ligase [3] = molecular target: T3, Leucine--tRNA ligase (Staphylococcus aureus (strain NCTC 8325), UniProt Q2FXH2); assay: Inhibition of Staphylococcus aureus LeuRS expressed in Escherichia coli M15 cells assessed as reduction in ATP consumption
T3 sequence (Q2FXH2 whole entry): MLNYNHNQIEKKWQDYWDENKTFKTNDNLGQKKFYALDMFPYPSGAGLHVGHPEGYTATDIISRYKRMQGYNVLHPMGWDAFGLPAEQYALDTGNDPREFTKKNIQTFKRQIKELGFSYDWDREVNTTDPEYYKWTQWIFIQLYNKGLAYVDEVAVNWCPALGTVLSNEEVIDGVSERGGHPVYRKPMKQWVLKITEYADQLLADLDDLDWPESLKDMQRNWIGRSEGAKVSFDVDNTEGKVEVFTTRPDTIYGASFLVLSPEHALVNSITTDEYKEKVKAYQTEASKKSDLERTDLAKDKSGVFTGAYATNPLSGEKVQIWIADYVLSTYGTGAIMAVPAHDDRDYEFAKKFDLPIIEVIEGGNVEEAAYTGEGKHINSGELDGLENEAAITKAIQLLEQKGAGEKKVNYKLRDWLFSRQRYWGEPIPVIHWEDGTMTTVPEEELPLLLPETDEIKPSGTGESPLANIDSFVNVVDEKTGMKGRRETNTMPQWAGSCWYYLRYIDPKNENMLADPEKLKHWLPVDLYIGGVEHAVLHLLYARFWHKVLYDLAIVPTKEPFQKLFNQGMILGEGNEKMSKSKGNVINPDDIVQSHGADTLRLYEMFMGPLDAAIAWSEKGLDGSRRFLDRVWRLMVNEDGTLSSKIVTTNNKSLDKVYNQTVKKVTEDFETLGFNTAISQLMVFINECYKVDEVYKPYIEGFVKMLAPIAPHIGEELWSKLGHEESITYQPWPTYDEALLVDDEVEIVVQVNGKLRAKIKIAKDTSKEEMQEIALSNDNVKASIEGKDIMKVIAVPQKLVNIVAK

Leucine--tRNA ligase [4] = molecular target: T1, Leucine--tRNA ligase; assay: Inhibition of Escherichia coli LeuRS expressed in Escherichia coli M15 cells assessed as reduction in ATP consumption
Escherichia coli [5] = assay: Antibacterial activity against Escherichia coli BW25113 after 18 hrs by broth microdilution method; format: functional; details: BW25113, 18 h
Method in brief: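 Standard laboratory E. coli strain BW25113, wild type for efflux; MIC recorded in ug/mL. The same susceptibility testing was also run on BW25113 derivatives deleted for the multidrug efflux components tolC, acrA or acrB.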

Escherichia coli [6] = assay: Antibacterial activity against Escherichia coli ATCC 25922 after 18 hrs by broth microdilution method; format: functional; details: ATCC 25922, 18 h
Leucine--tRNA ligase [7] = molecular target: T1, Leucine--tRNA ligase; assay: Binding affinity to Escherichia coli LeuRS by isothermal titration calorimetric calorimetry
Acinetobacter baumannii = assay: Antibacterial activity against Acinetobacter spp ATCC 19606 after 18 hrs by broth microdilution method; format: functional; details: ATCC 19606 = CIP 70.34 = JCM 6841, 18 h
Enterobacter cloacae = assay: Antibacterial activity against Enterobacter cloacae clinical isolate after 18 hrs by broth microdilution method; format: functional
Staphylococcus aureus = assay: Antibacterial activity against Staphylococcus aureus JE2 after 18 hrs by broth microdilution method; format: functional; details: JE2, 18 h
Escherichia coli [8] = assay: Antibacterial activity against Escherichia coli BW25113 harboring tolC deletion mutant after 18 hrs by broth microdilution method; format: functional, organism-based
Method in brief: (§1)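 MIC (ug/mL) against single-gene deletion derivatives of the standard laboratory E. coli strain BW25113 lacking multidrug efflux components (ΔacrA, ΔacrB, ΔtolC). The parent BW25113 strain was tested alongside.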

Pseudomonas aeruginosa = assay: Antibacterial activity against Pseudomonas aeruginosa PAO1 after 18 hrs by broth microdilution method; format: functional; details: PAO1, 18 h
Klebsiella pneumoniae = assay: Antibacterial activity against Klebsiella pneumoniae clinical isolate after 18 hrs by broth microdilution method; format: functional
Escherichia coli [9] = assay: Antibacterial activity against Escherichia coli BW25113 harboring AcrB deletion mutant after 18 hrs by broth microdilution method; format: functional, organism-based; method in brief: as §1
Escherichia coli [10] = assay: Antibacterial activity against Escherichia coli BW25113 harboring AcrA deletion mutant after 18 hrs by broth microdilution method; format: functional, organism-based; method in brief: as §1
[11] = molecular target: T4, Leucyl-tRNA synthetase, putative (Trypanosoma brucei brucei (strain 927/4 GUTat10.1), UniProt Q386D9); assay: Inhibition of Trypanosoma brucei LeuRS assessed as reduction in protein synthesis pretreated for 20 mins in presence of [14C]Leu followed by ATP addition measured after 15 mins by scintillation counting method
T4 sequence (Q386D9 whole entry): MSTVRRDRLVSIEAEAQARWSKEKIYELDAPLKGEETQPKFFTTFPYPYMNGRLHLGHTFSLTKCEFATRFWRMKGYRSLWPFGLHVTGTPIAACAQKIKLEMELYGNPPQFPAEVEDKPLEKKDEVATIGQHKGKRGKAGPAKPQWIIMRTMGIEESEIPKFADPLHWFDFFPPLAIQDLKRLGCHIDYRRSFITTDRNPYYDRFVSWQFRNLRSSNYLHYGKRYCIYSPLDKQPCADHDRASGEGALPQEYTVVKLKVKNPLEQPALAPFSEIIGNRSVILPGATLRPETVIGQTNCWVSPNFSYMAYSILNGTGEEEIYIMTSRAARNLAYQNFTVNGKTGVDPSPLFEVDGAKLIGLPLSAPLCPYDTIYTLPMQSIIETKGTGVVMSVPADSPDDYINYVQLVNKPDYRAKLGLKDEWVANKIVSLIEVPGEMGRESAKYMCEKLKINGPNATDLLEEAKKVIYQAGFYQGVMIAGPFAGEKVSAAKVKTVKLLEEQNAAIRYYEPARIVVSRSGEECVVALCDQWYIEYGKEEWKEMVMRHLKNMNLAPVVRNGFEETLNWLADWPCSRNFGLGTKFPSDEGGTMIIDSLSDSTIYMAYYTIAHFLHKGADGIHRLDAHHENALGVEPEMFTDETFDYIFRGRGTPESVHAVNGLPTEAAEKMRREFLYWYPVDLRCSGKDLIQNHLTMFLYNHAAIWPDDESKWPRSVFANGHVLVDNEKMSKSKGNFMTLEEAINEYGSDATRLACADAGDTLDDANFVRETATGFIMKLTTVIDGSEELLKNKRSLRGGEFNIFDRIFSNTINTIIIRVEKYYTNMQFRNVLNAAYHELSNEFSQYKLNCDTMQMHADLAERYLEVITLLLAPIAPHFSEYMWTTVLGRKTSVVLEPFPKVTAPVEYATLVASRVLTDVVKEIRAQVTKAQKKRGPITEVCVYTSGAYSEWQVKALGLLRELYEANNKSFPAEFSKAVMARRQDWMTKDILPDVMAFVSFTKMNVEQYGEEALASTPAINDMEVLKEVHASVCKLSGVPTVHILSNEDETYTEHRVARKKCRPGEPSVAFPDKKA

[12] = molecular target: T2, Leucine--tRNA ligase, cytoplasmic; assay: Inhibition of human cytoplasmic LeuRS assessed as reduction in protein synthesis measured after 10 mins in presence of [3H]Leu by scintillation counting method

T1 sequence (P07813 whole entry): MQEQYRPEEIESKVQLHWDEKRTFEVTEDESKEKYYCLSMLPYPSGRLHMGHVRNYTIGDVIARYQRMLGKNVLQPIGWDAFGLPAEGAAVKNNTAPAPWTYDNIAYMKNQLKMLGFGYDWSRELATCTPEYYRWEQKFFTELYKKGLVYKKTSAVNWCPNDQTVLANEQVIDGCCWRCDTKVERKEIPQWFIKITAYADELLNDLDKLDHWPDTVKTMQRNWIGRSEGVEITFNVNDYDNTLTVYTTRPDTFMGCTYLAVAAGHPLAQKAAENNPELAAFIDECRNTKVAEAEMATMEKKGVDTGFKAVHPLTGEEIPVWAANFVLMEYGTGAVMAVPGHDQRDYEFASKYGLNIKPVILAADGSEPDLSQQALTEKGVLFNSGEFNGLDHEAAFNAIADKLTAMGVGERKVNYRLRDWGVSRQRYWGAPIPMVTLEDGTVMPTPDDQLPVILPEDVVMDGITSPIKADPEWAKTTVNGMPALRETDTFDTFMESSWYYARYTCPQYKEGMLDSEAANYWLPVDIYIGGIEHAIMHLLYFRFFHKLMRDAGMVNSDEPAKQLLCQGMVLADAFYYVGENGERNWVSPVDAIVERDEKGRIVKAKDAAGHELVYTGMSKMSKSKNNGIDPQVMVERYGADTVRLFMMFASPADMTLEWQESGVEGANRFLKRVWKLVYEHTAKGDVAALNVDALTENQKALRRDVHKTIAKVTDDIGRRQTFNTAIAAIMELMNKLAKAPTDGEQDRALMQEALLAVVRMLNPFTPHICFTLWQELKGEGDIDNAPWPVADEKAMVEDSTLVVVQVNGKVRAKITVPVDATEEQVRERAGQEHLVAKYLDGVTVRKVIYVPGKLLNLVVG
T2 sequence (Q9P2J5 whole entry): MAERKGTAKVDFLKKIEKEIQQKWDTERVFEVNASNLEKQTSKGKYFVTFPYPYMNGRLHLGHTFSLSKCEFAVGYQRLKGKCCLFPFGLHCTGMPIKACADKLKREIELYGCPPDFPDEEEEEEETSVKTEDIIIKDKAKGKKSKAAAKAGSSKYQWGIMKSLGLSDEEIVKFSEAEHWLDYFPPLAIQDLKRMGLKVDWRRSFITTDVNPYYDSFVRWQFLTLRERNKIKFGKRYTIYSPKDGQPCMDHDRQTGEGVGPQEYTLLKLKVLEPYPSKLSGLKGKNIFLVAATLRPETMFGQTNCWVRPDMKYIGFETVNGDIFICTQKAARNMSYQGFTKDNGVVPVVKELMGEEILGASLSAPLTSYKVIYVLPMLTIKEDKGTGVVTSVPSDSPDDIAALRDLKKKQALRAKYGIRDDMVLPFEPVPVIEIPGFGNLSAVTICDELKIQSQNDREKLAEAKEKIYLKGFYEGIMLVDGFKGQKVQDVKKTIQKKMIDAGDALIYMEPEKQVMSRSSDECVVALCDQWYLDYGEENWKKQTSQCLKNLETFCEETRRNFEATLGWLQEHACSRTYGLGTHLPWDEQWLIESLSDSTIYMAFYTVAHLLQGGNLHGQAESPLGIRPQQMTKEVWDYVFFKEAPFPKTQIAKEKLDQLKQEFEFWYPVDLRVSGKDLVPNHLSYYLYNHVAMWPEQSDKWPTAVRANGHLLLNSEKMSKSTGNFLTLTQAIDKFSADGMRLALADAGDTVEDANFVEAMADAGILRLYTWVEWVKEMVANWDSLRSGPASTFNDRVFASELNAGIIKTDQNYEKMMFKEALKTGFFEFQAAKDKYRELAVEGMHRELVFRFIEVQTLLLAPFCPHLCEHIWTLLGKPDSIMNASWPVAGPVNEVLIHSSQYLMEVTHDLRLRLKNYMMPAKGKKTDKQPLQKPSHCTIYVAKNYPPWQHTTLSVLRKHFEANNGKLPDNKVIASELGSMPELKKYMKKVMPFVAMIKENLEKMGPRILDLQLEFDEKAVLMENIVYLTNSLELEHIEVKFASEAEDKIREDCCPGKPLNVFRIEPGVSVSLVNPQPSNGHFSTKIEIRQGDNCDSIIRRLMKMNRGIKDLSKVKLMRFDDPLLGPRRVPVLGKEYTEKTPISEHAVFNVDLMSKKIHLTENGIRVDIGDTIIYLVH

Row | Kd (Leucine--tRNA ligase [1]) [nM] | IC50 [2] [nM] | IC50 (Leucine--tRNA ligase [3]) [nM] | IC50 (Leucine--tRNA ligase [4]) [nM] | Compound | further results
1 | 64 | 220 |  |  | CC(C)C[C@H](N)C(=O)NS(=O)(=O)c1ccc2ccccc2c1 | 
2 | 12.8 | 490 | 650 | 14 | CC(C)C[C@H](N)C(=O)NS(=O)(=O)c1cccc(-c2ccnc(N)c2)c1 | 
3 | 10.9 | 1200 | 920 |  | CC(C)C[C@H](N)C(=O)NS(=O)(=O)c1cccc(-c2ccncc2)c1 | 
4 | 10.2 | 3400 | 640 |  | CC(C)C[C@H](N)C(=O)NS(=O)(=O)c1cccc(-c2ccccc2)c1 | 
5 | 22 | 2000 | 2700 | 47 | Cc1cc(-c2cccc(S(=O)(=O)NC(=O)[C@@H](N)CC(C)C)c2)ncn1 | 
6 | 13.9 | 850 | 1700 | 23 | CC(C)C[C@H](N)C(=O)NS(=O)(=O)c1cccc(-c2cccc(N)n2)c1 | 
7 |  |  |  |  | CC(C)C[C@H](N)C(=O)NS(=O)(=O)c1cccc(NC(=S)NC(=O)COc2ccc(Br)cc2Cl)c1 | IC50 [11]: 1100 nM; IC50 [12]: 4500 nM
8 | 56 | 33 | 3600 | 224 | CC(C)C[C@H](N)C(=O)NS(=O)(=O)c1cccc(-c2cc(-c3ccccc3)nc(N)n2)c1 | 
9 | 14.5 | 3900 | 9200 |  | CC(C)C[C@H](N)C(=O)NS(=O)(=O)c1cccc(-c2ccnc(N)n2)c1 | 

Row | Compound | Kd (Leucine--tRNA ligase [1]) [nM] | IC50 [2] [nM] | IC50 (Leucine--tRNA ligase [3]) [nM] | IC50 (Leucine--tRNA ligase [4]) [nM] | further results
10 | CC(C)C[C@H](N)C(=O)NS(=O)(=O)c1ccccc1 |  | 1100 |  |  | MIC (Escherichia coli [5]): > 128 µg/mL; MIC (Escherichia coli [6]): 8 µg/mL (≈ 29.6 µM); Kd (Leucine--tRNA ligase [7]): 92.9 nM; MIC (Acinetobacter baumannii): 64 µg/mL (≈ 237 µM); MIC (Enterobacter cloacae): 128 µg/mL (≈ 473 µM); MIC (Staphylococcus aureus): > 256 µg/mL; Activity (Escherichia coli [8]): Active; MIC (Pseudomonas aeruginosa): 64 µg/mL (≈ 237 µM); MIC (Klebsiella pneumoniae): 64 µg/mL (≈ 237 µM)
11 | Cc1cc(-c2cccc(S(=O)(=O)NC(=O)[C@@H](N)CC(C)C)c2)nc(N)n1 | 10 | 160 | 4400 | 41 | Activity (Escherichia coli [9]): Active; Activity (Escherichia coli [10]): Active; Activity (Escherichia coli [8]): Active
